From ChEMBL document CHEMBL1122451, “Synthesis of 3,4-dihydro-4-oxoquinazoline derivatives as potential anticonvulsants” (J Med Chem, 1983)
The source made the active and inactive calls.

Tests used:
Mus musculus [1] = organism: Mus musculus; assay: Anticonvulsant activity in mice using MES seizure test; determined at time of peak effect (0.5 hr); assay type: functional
Method in brief: (§1)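 Mice were injected at 30, 100, 300 and 600 mg/kg, four per dose, and tested at 30 min and 4 h. Protection means abolition of the hindlimb tonic extensor component of the maximal electroshock seizure (60 Hz alternating current, 50 mA, 0.2 s, corneal electrodes). ED50 was estimated graphically. Confirmed values carry Litchfield-Wilcoxon 95% confidence limits.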

Mus musculus [2] = assay: Anticonvulsant activity in mice using sc Met seizure test;NA means inactive.; assay type: functional, organism-based
Method in brief: (§2)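 Mice were dosed at 30, 100, 300 and 600 mg/kg, four per dose, and tested at 30 min and 4 h. Pentylenetetrazol was then given subcutaneously at its CD99. Protection means absence of even a threshold seizure (one clonic spasm of 5 s). ED50 was estimated graphically, some at peak-effect time or 4 h. Litchfield-Wilcoxon 95% limits apply where confirmed.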

Mus musculus [3] = organism: Mus musculus; assay: Anticonvulsant activity expressed as toxic dose in rotarod test (0.5 hr) in mice;NA means inactive.; assay type: ADME, organism-based; conditions: in vivo
Method in brief: (§3)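 Mice, rotorod test of acute neurotoxicity at 0.5 h. Doses 30, 100, 300 and 600 mg/kg, four animals per dose, with positives assessed by four more observations. Median neurotoxic dose (TD50) was estimated graphically from combined ADD and in-house screening. Where confirmed by further ADD testing, 95% confidence limits were calculated by Litchfield-Wilcoxon.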

Mus musculus [4] = assay: Anticonvulsant activity in mice using sc Met seizure test.; assay type: functional; method in brief: as §2
Mus musculus [5] = organism: Mus musculus; assay: Anticonvulsant activity in mice using MES seizure test;NA means inactive.; assay type: functional, organism-based; method in brief: as §1
Mus musculus [6] = assay: Anticonvulsant activity in mice using sc Met seizure test;Activity is determined at 4h.; assay type: functional
Method in brief: (§4)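 Subcutaneous pentylenetetrazol at the CD99 convulsant dose was given to mice pretreated at 30–600 mg/kg, four per dose, with tests at 30 min and 4 h. Protection is the absence of even a threshold seizure (one clonic spasm episode of 5 s). ED50 is estimated graphically or determined at the time of peak effect; 95% limits are by Litchfield-Wilcoxon.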

Mus musculus [7] = assay: Anticonvulsant activity in mice using MES seizure test;Compound is neurotoxic at 300 mg/kg dose.; assay type: functional, organism-based; parameters: dose 300 mg/kg
[8] = Anticonvulsant activity expressed as toxic dose in rotarod test (0.5 hr) in mice; assay type: toxicity, organism-based; conditions: mouse, in vivo
Method in brief: (§5)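 Acute neurotoxicity in mice by rotorod test after injection at 30, 100, 300 and 600 mg/kg, read at 30 min and 4 h, four animals per dose. TD50 is the median neurotoxic dose, estimated graphically; where confidence limits are given they are 95% limits by the Litchfield-Wilcoxon method from additional ADD testing.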

Mus musculus [9] = assay: Anticonvulsant activity in mice using sc Met seizure test;Activity determined at the time of peak effect (1hr) and value ranges from (26-62).; assay type: functional; method in brief: as §4
[10] = Anticonvulsant activity expressed as toxic dose in rotarod test (0.5 hr) in mice;Activity determined at the time of peak effect (0.5 hr) and value ranges from (126-147).; assay type: ADME, organism-based; conditions: mouse, in vivo; method in brief: as §5
Mus musculus [11] = assay: Anticonvulsant activity in mice using sc Met seizure test;Activity determined at time of peak effect (0.5 hr) and value ranges from(12-20).; assay type: functional; method in brief: as §4
Mus musculus [12] = organism: Mus musculus; assay: Anticonvulsant activity in mice using MES seizure test;Activity determined at time of peak effect (0.5 hr) and value ranges from(48-55); assay type: functional
[13] = Anticonvulsant activity expressed as toxic dose in rotarod test (0.5 hr) in mice;Value ranges from(36-43).; assay type: ADME, organism-based; conditions: mouse, in vivo; method in brief: as §5
Mus musculus [14] = assay: Anticonvulsant activity in mice using sc Met seizure test;Activity determined at 4h.; assay type: functional; method in brief: as §4
Mus musculus [15] = assay: Anticonvulsant activity in mice using MES seizure test;Compound is neurotoxic at 100 mg/kg.; assay type: functional, organism-based; parameters: dose 100 mg/kg
[16] = Anticonvulsant activity expressed as toxic dose in rotarod test (0.5 hr) in mice;Activity determined at time of peak effect (0.5 hr); assay type: ADME, organism-based; conditions: mouse, in vivo; method in brief: as §5
Mus musculus [17] = organism: Mus musculus; assay: Anticonvulsant activity in mice using MES seizure test;Activity determined at time of peak effect (0.5 hr) and value ranges from (48-56).; assay type: functional; method in brief: as §1
[18] = Anticonvulsant activity expressed as toxic dose in rotarod test (0.5 hr) in mice;Activity determined at time of peak effect (0.5 hr) and value ranges from(47-65).; assay type: ADME, organism-based; conditions: mouse, in vivo; method in brief: as §3
Mus musculus [19] = assay: Anticonvulsant activity expressed as toxic dose in rotarod test (0.5 hr) in mice;4 out of 4 mice died at 600 mg/kg; wild running and tonic extension convulsion at 300 mg/kg;NA means inactive.; assay type: ADME, organism-based; conditions: in vivo; method in brief: as §3
Mus musculus [20] = assay: Anticonvulsant activity in mice using sc Met seizure test;Compound is neurotoxic at 5 mg/kg.; assay type: functional, organism-based; parameters: dose 5 mg/kg
Mus musculus [21] = assay: Anticonvulsant activity in mice using MES seizure test;Compound is neurotoxic at 30 mg/kg dose.; assay type: functional, organism-based; parameters: dose 30 mg/kg
Mus musculus [22] = organism: Mus musculus; assay: Anticonvulsant activity in mice using MES seizure test.; assay type: functional; method in brief: as §1

With `COC(=O)c1c(C)c(C)cc2c(=O)n(-c3ccccn3)c(C)nc12` the ED50 (Mus musculus [1]) was 52 mg/kg, the ED50 (Mus musculus [2]) was “inactive” and the TD50 (Mus musculus [3]) was “Not Active”.

With `COC(=O)c1c(C)c(C)cc2c(=O)n(-c3ccccc3C)c(C)nc12` the ED50 (Mus musculus [4]) was 600 mg/kg, the ED50 (Mus musculus [5]) was “inactive” and the TD50 (Mus musculus [3]) was “Not Active”.

With `Cc1nc2cccnc2c(=O)n1-c1ccc(C(F)(F)F)cc1` the ED50 (Mus musculus [6]) was 90 mg/kg, the ED50 (Mus musculus [7]) was “inactive” and the TD50 at 0.5 h [8] was 170 mg/kg.

In the case of `COC(=O)c1c(C)c(C)cc2c(=O)n(-c3ccccc3F)c(C)nc12`, the ED50 (Mus musculus [2]) is reported as “inactive”, the ED50 (Mus musculus [5]) is reported as “inactive” and the TD50 at 0.5 h [8] is reported as 280 mg/kg.

In the case of `Cc1ccccc1-n1c(C)nc2ncccc2c1=O`, the ED50 (Mus musculus [9]) is reported as 40 mg/kg, the ED50 (Mus musculus [7]) is reported as “inactive” and the TD50 at 0.5 h [10] is reported as 137 mg/kg.

For `Cc1ccccc1-n1c(C)nc2cccnc2c1=O`, the ED50 (Mus musculus [11]) was 16.5 mg/kg, the ED50 (Mus musculus [12]) was 52 mg/kg and the TD50 at 0.5 h [13] was 40 mg/kg.

With `Cc1nc2cccnc2c(=O)n1-c1ccccc1C(F)(F)F` the ED50 (Mus musculus [14]) was 100 mg/kg, the ED50 (Mus musculus [15]) was “inactive” and the TD50 at 0.5 h [16] was 100 mg/kg.

`Cc1ccccc1-n1c(C)nc2ccccc2c1=O` [METHAQUALONE] showed an ED50 (Mus musculus [17]) of 52 mg/kg and a TD50 at 0.5 h [18] of 55 mg/kg.

With `Cc1nc2cccnc2c(=O)n1-c1cccc(C(F)(F)F)c1` the ED50 (Mus musculus [2]) was “inactive”, the ED50 (Mus musculus [5]) was “inactive” and the TD50 at 0.5 h [8] was 50 mg/kg.

In the case of `Cc1cc2c(=O)n(-c3ccccn3)c(C)nc2c(C(=O)O)c1C`, the ED50 (Mus musculus [2]) is reported as “inactive”, the ED50 (Mus musculus [5]) is reported as “inactive” and the TD50 (Mus musculus [19]) is reported as “Not Active”.

In the case of `Cc1nc2cccnc2c(=O)n1-c1ccc(Cl)cc1Cl`, the ED50 (Mus musculus [20]) is reported as “inactive” and the ED50 (Mus musculus [21]) is reported as “inactive”.

For `COC(=O)c1c(C)c(C)cc2c(=O)n(-c3cccc(F)c3)c(C)nc12`, the ED50 (Mus musculus [4]) was 430 mg/kg, the ED50 (Mus musculus [5]) was “inactive” and the TD50 at 0.5 h [8] was 540 mg/kg.

In the case of `COC(=O)c1c(C)c(C)cc2c(=O)n(-c3ccc(F)cc3)c(C)nc12`, the ED50 (Mus musculus [4]) is reported as 440 mg/kg, the ED50 (Mus musculus [22]) is reported as 600 mg/kg and the TD50 (Mus musculus [3]) is reported as “Not Active”.

For `Cc1cc2c(=O)n(-c3ccc(F)cc3)c(C)nc2c(C(=O)O)c1C`, the ED50 (Mus musculus [4]) was 440 mg/kg, the ED50 (Mus musculus [5]) was “inactive” and the TD50 (Mus musculus [3]) was “Not Active”.
